# In ChEMBL document CHEMBL4513216, “Probing the Open Global Health Chemical Diversity Library for Multistage-Active Starting Points for Next-Generation Antimalarials” (ACS Infect Dis, 2020):
# Test: Toxicity liver stage against HepG2, at 10uM
# Assay type: cell-based
# Parameters: test concentration 10 uM, cell line HepG2-A16-CD81EGFP
# Conditions: human, HepG2-A16-CD81EGFP cells; read-out: INHIBITION
# Summary of the method: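 Uninfected HepG2-A16-CD81EGFP cells, 3 × 10^3 per well, 1536-well, plated on prespotted compound at 10 μM final, parasite-free screening media added to match infected plates; puromycin 10 μM positive, DMSO 0.5% negative; run in parallel with 48 h PbLuc assay at 37 °C, 5% CO2; viability by CellTiter-Glo luminescence, normalized to controls.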
row,SMILES,cytotoxicity at 10 µM
1,O=C1CCC2(CCC(NCc3ccc4c(c3)OCO4)CC2)N1 (stereo not given),1.97%
2,CCCOC(=O)N1CCCC(c2nnc(CN3CCOCC3)n2C)C1 (stereo not given),2.19%
3,CC(C)C(NC(=O)NCc1cccnc1N(C)C)c1cccs1 (stereo not given),-1.86%
4,N#Cc1cccc(N2CC3(CCN(C(=O)C4CC=CC4)C3)CC2=O)c1 (stereo not given),1.77%
5,Clc1cccc2c3c([nH]c12)CCN(Cc1cc2n(n1)CCNC2)C3,-0.735%
6,O=c1[nH]c2c(-c3ccccn3)nsc2c(=O)n1C1CCCCC1,-11.5%
7,Cc1ccc(CN2CCc3onc(C(=O)NCCN(C)C)c3C2)o1,5.9%
8,Cn1ccc2c(NC(=O)Cn3ncc4c(c3=O)CCCC4)cccc21,2.33%
9,O=C(CN1CCCS1(=O)=O)Nc1ccc(OC2CCCC2)c(Cl)c1,-8.87%
10,NC(=O)CN(CC(=O)NCc1cccc(Cl)c1)C1CCCC1,-0.979%
11,CN(C)c1nc(CNC(=O)N[C@H](CO)c2ccccc2)cs1,11.7%
12,CC(C)Nc1ncnc2c1CCN(C(=O)CCc1ccccc1)CC2,-72%
13,Cc1ccc(NC(=O)c2coc(C)n2)c(C)c1,-4.94%
14,CN(Cc1ccccc1)C(=O)Cn1nc(N2CCSCC2)ccc1=O,0.585%
15,O=C(CN1CCCNC1=O)Nc1ccccc1C(=O)C1CCCC1,9.83%
16,CN(C)c1ccc(C(=O)NCc2ccc(N3CCOCC3)cc2)cn1,6.03%
17,Cc1c(OCC(=O)NCc2ccccc2Cl)c(=O)ccn1C,-40.5%
18,CCOC(C)C(=O)Nc1cc(S(=O)(=O)NC2CC2)ccc1F (stereo not given),-7.51%
19,Cc1cnn(CC2CN(CC(=O)N(C)Cc3ccccc3)CCO2)c1 (stereo not given),-4.35%
20,Cc1ccc(-c2cc(-c3c(C)nn(CCO)c3C)c(C#N)c(N)n2)cc1,15%
21,CN(c1ccc(C(=O)NCCCN2CCOCC2)c(Cl)c1)S(C)(=O)=O,-11.2%
22,COCc1ccccc1C(=O)N1CCN(C2=NCC(C)(C)S2)CC1,6.11%

row,SMILES,cytotoxicity at 10 µM
1,CN(Cc1nc(Cc2cccc(C(F)(F)F)c2)no1)C1CCCCC1,1.99%
2,O=C(NCc1ccccn1)NCC(c1ccco1)N1CCCC1 (stereo not given),-2.56%
3,Cc1nc(-c2ccc(F)cc2)cc(C2CCNCC2)n1,8.1%
4,O=C(c1ccsc1)N1CCc2ncc(Cn3cncn3)n2CC1,-78%
5,CC(C)(C)C(=O)N1CC[C@H]2NC(=O)N(c3ccc(F)cc3)C(=O)[C@H]21,-1.72%
6,N#Cc1ccccc1OCCN1CCCCC1Cn1cncn1 (stereo not given),-6.04%
7,O=C(C1CC1)N1CCC(c2nc(-c3ccccc3)n[nH]2)CC1,-4.15%
8,O=C1Cc2cc(NC(=O)N3CCCN(Cc4cccs4)CC3)ccc2N1,0.929%
9,CCN(C(=O)c1ccc2c(c1)OCO2)C1CC(=O)NC1=O (stereo not given),-3.04%
10,O=C(Cc1csc(N2CCNC2=O)n1)NCC1(c2ccccc2)CC1,-123%
11,CN(C)c1cc(C(=O)N2CCCCC2)ccn1,-4.63%
12,Cc1ccc(NC(=O)Cn2cc(I)cn2)cc1C,5.03%
13,Cc1nc(CN2CCc3ccc(S(N)(=O)=O)cc32)oc1C,2.63%
14,COc1c(CNC2CCc3ccccc32)c(C)nn1C (stereo not given),7.08%
15,COc1cc(N2CC[C@@H]3O[C@@H](C(=O)NC(C)C)C[C@@H]32)ncn1,7.66%
16,Cc1nc(CN2CCCC(N(C)CCOCC(F)(F)F)C2)no1 (stereo not given),-4.92%
17,CSC(C)C(=O)NCc1ccc(-n2cncn2)nc1 (stereo not given),3.28%
18,Cn1ccc(C(=O)NC2CCC23CCN(C(=O)c2ccnnc2)CC3)c1 (stereo not given),-72%
19,Cc1ccc(CN(Cc2ccccn2)C(=O)C2CCCCCN2C)s1 (stereo not given),-20.2%
20,COc1ccccc1OCc1cc(C(=O)N2CCC(NC(C)=O)C2)n[nH]1 (stereo not given),-4.26%
21,Cc1ccc(C(=O)N2CCC3(CCCN(c4ncc(F)cn4)C3)C2)cn1 (stereo not given),-106%
22,O=C1CC(N(C(=O)c2ccc3c(c2)CCC3)C2CC2)C(=O)N1 (stereo not given),-1.99%

row,SMILES,cytotoxicity at 10 µM
1,CC1CCCN(C(=O)Nc2cccc(CN3CCOC3=O)c2)C1 (stereo not given),18.3%
2,Cc1csc(CN2CC[C@H]3C[C@H](C)O[C@@H]3C2)n1,2.58%
3,Cc1cccc(CN2CC[C@@H]3[C@@H]2CCN3C(=O)c2ccoc2C)n1,-3.99%
4,CCc1cc(N2CCCC(CC)(C(=O)O)C2)nc(N2CCOCC2)n1 (stereo not given),0.701%
5,CCc1ccc(C(=O)N2CCN(CC(O)CC)CC2)o1 (stereo not given),-17.6%
6,Cc1ccc(C(N)=O)c(N2Cc3cnc(C(C)(C)C)nc3C2)n1,8.05%
7,CN(Cc1cn2c(n1)CN(C(=O)C1CCOCC1)CC2)Cc1ccco1,-1.46%
8,COCCN1C[C@H](OCc2csc(C)n2)[C@H]2COC[C@H]21,-6.08%
9,O=c1n(CC2COCCO2)nc(CC2CCNCC2)n1-c1ccccc1 (stereo not given),-3.41%
10,COc1ccc(-c2nnc([C@H]3CCN(CC4CC4)C3)o2)cc1,-4.6%
11,Cc1noc(-c2ccc(N(C)Cc3nccs3)nc2)n1,9%
12,CN(C)c1ccc(CNCc2ccc(N3CCOCC3)cc2)cn1,7.17%
13,COC(=O)c1c(Cl)c(C2CC2)nc2onc(C)c12,10.1%
14,Cc1ccccc1C(=O)NC[C@@H]1CCN(C(=O)CN2CCCC2)C[C@H]1O,-39.8%
15,COc1ccc(OC(F)F)c(NCC(=O)NCC(=O)N2CCCC2)c1,-0.77%
16,CC(=O)c1ccccc1C(=O)NCC1(CO)CC1,-18.9%
17,CN(CCOCC1CC1)C(=O)Cn1cccc(C(F)(F)F)c1=O,-6.96%
18,Cc1cc(CNC(=O)NCC(O)c2cccc(F)c2)no1 (stereo not given),3.1%
19,Cn1nc(Cn2cccn2)c2c1CN(C1CCOC1)C2 (stereo not given),6.92%
20,CCC(C)NC(=O)NCCCn1nc2ccccn2c1=O (stereo not given),-8.08%
21,Cn1ccnc1CN1CCCN(C(=O)c2ccc(Cl)o2)CC1,-7.03%
22,Nc1nccc(C2CCCCN2Cc2cccc(F)c2)n1 (stereo not given),-4%

row,SMILES,cytotoxicity at 10 µM
1,CCC(CC)CN1CCN(CC(=O)Nc2ccc3nsnc3c2)CC1,-13.8%
2,Cc1noc(Cl)c1CCC(=O)N1CCC(CC(N)=O)CC1,-0.0707%
3,Cn1cc(CC2CCN(C(=O)NCc3cccc(C(N)=O)c3)C2)cn1 (stereo not given),-4.25%
4,CN(C)C(=O)c1ccn(-c2ccc3ccccn23)n1,6.98%
5,O=C(N[C@@H]1CN(Cc2cccs2)[C@@H]2CCCO[C@@H]21)C1CC1,3.63%
6,Cn1cc(-c2nnn3c2COC(CNCc2ccncc2)C3)cn1 (stereo not given),0.887%
7,CC(C)c1ccc(-c2nonc2N)cc1,-3.25%
8,CC(C)C[C@@H]1N[C@H](C(=O)NC(C)C)Cc2c[nH]c3cccc1c23,7.37%
9,O=C(c1ccc[nH]1)N1CCC2(CC1)COCCN(c1nccs1)C2,12.8%
10,Cc1ccc([C@@H]2CN(C(=O)CCc3ccco3)C[C@H]2N(C)C)cc1,3.13%
11,Cc1nc(CNC(=O)Nc2ccc3c(ccn3CCN(C)C)c2)no1,-21.8%
12,CC1(C)CC(=O)c2cnc3nc(N4CCCC4)[nH]c(=O)c3c2C1,-2%
13,CC(C)n1ccnc1C1CCCN(c2cncc(N(C)C)n2)C1 (stereo not given),10.1%
14,CNC(=O)[C@@H](c1ccccc1)N1CCC[C@H]1C(=O)NCc1ccccn1,5.62%
15,CS(=O)(=O)NCC(=O)N1CCCC1c1noc(C2CC2)n1 (stereo not given),14.2%
16,CCc1noc(CN(CC)C(=O)c2ccc3ncsc3c2)n1,12.2%
17,CC1CCc2nc(O)c(C(=O)NCc3cccc(F)c3)cc2C1 (stereo not given),3.43%
18,COc1ccc(Cl)cc1NCC(=O)NCCc1ccccn1,-8.26%
19,O=C(NCCc1nncn1C1CC1)C1(Cc2ccccc2)CCC1,7.87%
20,Cc1ccccc1S(=O)(=O)NC(=O)CSc1ccc2c(c1)OCCO2,-1.85%
21,CCN1CCN(C(=O)CCC2CCN(C(=O)CCSC)CC2)CC1,-1.56%
22,CC(OCC1CC1)C(=O)N1CCCN(c2cccnn2)CC1 (stereo not given),8.13%

row,SMILES,cytotoxicity at 10 µM
1,Cc1cccc2c1nc1n2[C@@H](CNC2CCCCC2)COC1,-51.8%
2,Nc1nccnc1C(=O)N(Cc1ccco1)CC1CCCO1 (stereo not given),8.13%
3,CN(Cc1ccco1)C(=O)[C@H]1CSCN1C(=O)OC(C)(C)C,-8.97%
4,CCN1CCN(S(=O)(=O)c2ncn(C)c2Cl)CC1,20.9%
5,CCOCC(=O)N1C[C@@H](NC(C)=O)[C@H](c2ccc(OC)cc2)C1,-9.44%
6,Cn1cc(-c2csc(N3CCN(c4nccs4)CC3)n2)cn1,6.23%
7,COc1ccc(CC(=O)N2CCc3nnc(N(C)C)cc3C2)cc1F,-9.5%
8,Cc1nc(NCc2nonc2C)cc(C(C)Cn2nc(C)c(C)c2C)n1 (stereo not given),7.03%
9,CNS(=O)(=O)c1cccc(C(C)NCc2ccc(F)c(F)c2)c1 (stereo not given),16.2%
10,Cc1csc(Nc2cc(C3CN(c4ccncn4)C3)nc(C)n2)n1,11.6%
11,O=C(NCCN1CCOCC1)c1ccc(-c2ccccc2)[nH]c1=O,1.58%
12,CC(C)c1nnc2n1CCN(C(=O)c1cccc(OCC(N)=O)c1)C2,-4.38%
13,CC(NC(=O)N1CCc2ccccc2C1)c1nncn1C (stereo not given),-6.98%
14,OC1(CNc2ccc(-c3nc(C4CC4)no3)cn2)CCCCC1,7.72%
15,COc1cccc(CN(C)C(=O)NCc2c(C)cc(C)[nH]c2=O)c1,-7.98%
16,Cn1ncc(Cl)c1C(=O)N1CCc2nc3sccc3c(=O)n2CC1,-26.7%
17,Cc1cnn(C2CN(Cc3nc(-c4cccnc4)no3)C2)c1,3.03%
18,CCCN1CC2(CCN(C)CC2)CC1C(=O)NCc1cc(C)nn1C (stereo not given),0.318%
19,CN1CCCN(c2cnn(Cc3ccc(C(C)(C)C)cc3)c(=O)c2)CC1,11.1%
20,Cc1nn(C)c(Oc2cccnc2)c1NC(=O)C1CCCO1 (stereo not given),-8.78%
21,CN(Cc1ccncc1)C(=O)Nc1cnn(CC(N)=O)c1,-3.07%
22,Cc1ccc(OCCSCCn2nc3ccccn3c2=O)cc1,7%
